Assay [1] deals with MKN-45. In words: Induction of apoptosis in human MKN45 assessed as accumulation at subG1 phase at 5 uM incubated for 7 days by flow cytometry (reference value: 10.9 +/- 3.2%). The class given is functional. (In general: In flow cytometry, cells or beads pass a laser one at a time.)
Assay [2] deals with MKN-45. Kind of assay: Cytotoxic activity against human MKN45 cells assessed as cell viability at 5 uM incubated for 5 days by MTT assay. The class given is functional. To be noted: MKN-45, 120 h, read-out: Activity. An outline of the steps: (§1)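 MTT viability: exponentially growing cells, 10 000 viable cells/well in RPMI plated overnight, then exposed to test compounds for 3 days (HT-29, Molm-14) or 5 days (Mkn-45) at 37 °C, 5% CO2. MTT added for 4 h, then SDS/HCl solubilization overnight and absorbance read at 562 nm. Viability is expressed relative to untreated cells (100%). Triplicate.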
(In general: Tetrazolium dyes change colour on reduction, which living cells bring about.)

The test system of assay [3] is HT-29. In words: Cytotoxic activity against human HT-29 cells assessed as cell viability at 26 uM incubated for 3 days by MTT assay. The class given is functional. To be noted: HT-29, 72 h, read-out: Activity. In a few lines: as §1
Assay [4] addresses Vascular endothelial growth factor receptor 2 (Homo sapiens, UniProt P35968). Kind of assay: Inhibition of VEGFR2. In a few lines:
(§2)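 IC50 determined by a commercial kinase profiling service (Millipore IC50 Profiler); duplicate testing.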

Assay [5] has as its system MKN-45. In words: Cytotoxic activity against human MKN45 cells assessed as cell viability at 10 uM incubated for 5 days by MTT assay. The class given is functional. To be noted: MKN-45, 120 h, read-out: Activity. In a few lines: as §1
The nature of assay [6]: Inhibition of angiogenesis in chick embryo model assessed as reduction in vessel growth at 26 nM incubated for 24 hrs. The class given is functional, Gallus gallus. An outline of the steps:
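White leghorn eggs incubated at 37.5 °C, 62% humidity. At 70 h, albumen removed and shell windowed. From 75 h, 15 agarose pellets (from a 26 mM DMSO stock in 2% agarose; final concentration 26 nM) placed on the area vasculosa.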

In assay [7] the test system is MKN-45. In words: Cytotoxic activity against human MKN45 cells assessed as cell viability at 20 uM incubated for 5 days by MTT assay. The class given is functional. To be noted: MKN-45, 120 h, read-out: Activity. An outline of the steps: as §1
Assay [8] has as its system MKN-45. In words: Induction of apoptosis in human MKN45 assessed as accumulation at subG1 phase at 15 uM incubated for 7 days by flow cytometry (reference value: 10.9 +/- 3.2%). The class given is functional.
For assay [9], the system named is MKN-45. In words: Cytotoxic activity against human MKN45 cells assessed as cell viability at 0.5 uM incubated for 5 days by MTT assay. The class given is functional. To be noted: MKN-45, 120 h, read-out: Activity. In a few lines: as §1
The subject of assay [10] is MKN-45. In words: Cytotoxic activity against human MKN45 cells assessed as cell viability at 50 uM incubated for 5 days by MTT assay. To be noted: MKN-45, 120 h, read-out: Activity. The class given is functional. An outline of the steps:
as §1

The target of assay [11] is Glycogen synthase kinase-3 beta (Homo sapiens, UniProt P49841). Kind of assay: Inhibition of GSK3beta. In a few lines: as §2
Assay [12] relates to HUVEC. Kind of assay: Induction of apoptosis in human HUVEC assessed as accumulation at subG1 phase at 0.79 uM incubated for 4 days by flow cytometry (reference value: 15.4 +/- 1.5%). The class given is functional.
In assay [13] the test system is HUVEC. Kind of assay: Induction of apoptosis in human HUVEC assessed as accumulation at subG1 phase at 2.6 uM incubated for 4 days by flow cytometry (reference value: 15.4 +/- 1.5%). The class given is functional.
Assay [14] concerns HT-29. Kind of assay: Cytotoxic activity against human HT-29 cells assessed as cell viability at 7.9 uM incubated for 3 days by MTT assay. To be noted: HT-29, 72 h, read-out: Activity. The class given is functional. In a few lines:
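HT-29 cells in exponential growth were seeded at 10 000 viable cells per well in RPMI and left overnight. They were then exposed to compound for 3 days at 37 °C under 5% CO₂. MTT was added for 4 h, followed by overnight solubilisation in 10% SDS/0.01 M HCl and absorbance at 562 nm. Viability is expressed as % of untreated cells (100%), in triplicate.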

For assay [15], the system named is MKN-45. In words: Induction of apoptosis in human MKN45 assessed as accumulation at subG1 phase at 1 uM incubated for 7 days by flow cytometry (reference value: 10.9 +/- 3.2%). The class given is functional.
Assay [16] relates to MKN-45. Kind of assay: Induction of apoptosis in human MKN45 assessed as accumulation at subG1 phase at 10 uM incubated for 7 days by flow cytometry (reference value: 10.9 +/- 3.2%). The class given is functional.
Assay [17] relates to MKN-45. In words: Induction of apoptosis in human MKN45 assessed as accumulation at subG1 phase at 20 uM incubated for 7 days by flow cytometry (reference value: 10.9 +/- 3.2%). The class given is functional.
The subject of assay [18] is MKN-45. In words: Cytotoxic activity against human MKN45 cells assessed as cell viability at 1 uM incubated for 5 days by MTT assay. The class given is functional. To be noted: MKN-45, 120 h, read-out: Activity. In a few lines:
as §1

In assay [19] the target is T1, Receptor-type tyrosine-protein kinase FLT3 (Homo sapiens, UniProt P36888).
T1 sequence (P36888 whole entry): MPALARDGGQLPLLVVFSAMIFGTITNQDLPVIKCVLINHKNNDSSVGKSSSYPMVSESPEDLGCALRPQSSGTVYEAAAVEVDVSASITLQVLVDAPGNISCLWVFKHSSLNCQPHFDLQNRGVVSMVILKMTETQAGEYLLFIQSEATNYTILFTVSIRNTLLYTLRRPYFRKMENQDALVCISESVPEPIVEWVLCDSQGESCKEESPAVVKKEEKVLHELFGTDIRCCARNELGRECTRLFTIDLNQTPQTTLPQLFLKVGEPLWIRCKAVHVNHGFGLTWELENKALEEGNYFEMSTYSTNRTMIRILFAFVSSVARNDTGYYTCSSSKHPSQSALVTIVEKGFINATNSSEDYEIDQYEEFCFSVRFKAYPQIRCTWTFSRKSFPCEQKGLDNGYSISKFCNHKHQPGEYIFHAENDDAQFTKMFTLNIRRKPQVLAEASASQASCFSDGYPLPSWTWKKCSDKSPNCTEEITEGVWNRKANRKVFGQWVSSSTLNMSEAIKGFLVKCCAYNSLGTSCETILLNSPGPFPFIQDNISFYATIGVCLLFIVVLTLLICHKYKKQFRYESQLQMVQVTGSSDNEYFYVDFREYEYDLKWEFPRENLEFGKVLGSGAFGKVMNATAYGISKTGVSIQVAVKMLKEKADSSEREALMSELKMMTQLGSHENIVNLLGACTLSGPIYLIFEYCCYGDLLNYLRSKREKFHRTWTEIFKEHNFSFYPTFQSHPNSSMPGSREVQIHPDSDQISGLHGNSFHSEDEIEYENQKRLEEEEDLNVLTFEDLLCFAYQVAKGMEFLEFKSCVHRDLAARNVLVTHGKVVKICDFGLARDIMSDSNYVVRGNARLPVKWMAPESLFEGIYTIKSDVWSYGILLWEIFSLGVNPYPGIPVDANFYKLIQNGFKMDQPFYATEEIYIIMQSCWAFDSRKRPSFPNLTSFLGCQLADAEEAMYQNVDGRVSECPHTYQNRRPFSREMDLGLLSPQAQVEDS
Kind of assay: Inhibition of FLT3. An outline of the steps:
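Run as an outsourced kinase profiling service (Millipore IC50 Profiler), with the protocol referred to the provider. Gives IC50 values and residual activity at 10 μM test compound. Compounds tested in duplicate.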

The test system of assay [20] is HT-29. Kind of assay: Cytotoxic activity against human HT-29 cells assessed as cell viability at 2.6 uM incubated for 3 days by MTT assay. The class given is functional. To be noted: HT-29, 72 h, read-out: Activity. In a few lines:
as §1

The test system of assay [21] is HT-29. Kind of assay: Cytotoxic activity against human HT-29 cells assessed as cell viability at 52 uM incubated for 3 days by MTT assay. To be noted: HT-29, 72 h, read-out: Activity. The class given is functional. An outline of the steps:
as §1

Molecules are shown by their SMILES.

The text below walks through data of ChEMBL document CHEMBL2177085 (J Med Chem, 2012).

Chain of Vascular endothelial growth factor receptor 2 (P35968 whole entry): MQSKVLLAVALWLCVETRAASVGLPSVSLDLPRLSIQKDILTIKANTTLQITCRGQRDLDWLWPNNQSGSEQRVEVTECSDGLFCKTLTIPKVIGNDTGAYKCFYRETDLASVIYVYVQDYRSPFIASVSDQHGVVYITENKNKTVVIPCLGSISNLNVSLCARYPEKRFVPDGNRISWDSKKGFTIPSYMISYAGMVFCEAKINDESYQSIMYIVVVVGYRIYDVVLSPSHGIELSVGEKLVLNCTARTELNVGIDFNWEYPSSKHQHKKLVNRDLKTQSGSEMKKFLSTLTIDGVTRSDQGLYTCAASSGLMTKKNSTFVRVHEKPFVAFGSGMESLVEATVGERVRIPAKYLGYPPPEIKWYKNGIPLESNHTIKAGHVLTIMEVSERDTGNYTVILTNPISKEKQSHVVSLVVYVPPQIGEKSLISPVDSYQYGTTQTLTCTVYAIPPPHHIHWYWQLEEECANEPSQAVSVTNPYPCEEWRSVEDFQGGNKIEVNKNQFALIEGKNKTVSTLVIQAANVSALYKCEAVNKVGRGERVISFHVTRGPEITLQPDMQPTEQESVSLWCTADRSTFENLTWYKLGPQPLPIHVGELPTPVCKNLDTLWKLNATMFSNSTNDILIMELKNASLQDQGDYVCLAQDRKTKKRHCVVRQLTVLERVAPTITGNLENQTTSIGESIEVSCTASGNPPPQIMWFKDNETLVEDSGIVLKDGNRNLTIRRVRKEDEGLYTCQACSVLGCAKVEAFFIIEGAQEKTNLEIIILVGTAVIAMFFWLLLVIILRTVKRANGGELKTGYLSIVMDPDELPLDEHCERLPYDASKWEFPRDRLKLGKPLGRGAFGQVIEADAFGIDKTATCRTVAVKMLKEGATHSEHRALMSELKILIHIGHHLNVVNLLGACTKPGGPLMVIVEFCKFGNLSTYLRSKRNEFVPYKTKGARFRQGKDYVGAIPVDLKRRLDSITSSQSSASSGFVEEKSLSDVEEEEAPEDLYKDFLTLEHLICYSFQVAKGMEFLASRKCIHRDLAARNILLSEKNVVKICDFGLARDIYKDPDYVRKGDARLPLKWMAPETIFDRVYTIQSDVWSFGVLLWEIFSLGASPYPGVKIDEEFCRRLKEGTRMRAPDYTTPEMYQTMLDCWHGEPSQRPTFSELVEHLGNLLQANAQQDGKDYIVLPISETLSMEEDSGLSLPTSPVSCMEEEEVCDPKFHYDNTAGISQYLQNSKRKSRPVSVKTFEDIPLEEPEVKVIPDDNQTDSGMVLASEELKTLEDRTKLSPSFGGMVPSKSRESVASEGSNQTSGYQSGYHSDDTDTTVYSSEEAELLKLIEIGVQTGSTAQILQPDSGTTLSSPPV
Chain of Glycogen synthase kinase-3 beta (P49841 whole entry): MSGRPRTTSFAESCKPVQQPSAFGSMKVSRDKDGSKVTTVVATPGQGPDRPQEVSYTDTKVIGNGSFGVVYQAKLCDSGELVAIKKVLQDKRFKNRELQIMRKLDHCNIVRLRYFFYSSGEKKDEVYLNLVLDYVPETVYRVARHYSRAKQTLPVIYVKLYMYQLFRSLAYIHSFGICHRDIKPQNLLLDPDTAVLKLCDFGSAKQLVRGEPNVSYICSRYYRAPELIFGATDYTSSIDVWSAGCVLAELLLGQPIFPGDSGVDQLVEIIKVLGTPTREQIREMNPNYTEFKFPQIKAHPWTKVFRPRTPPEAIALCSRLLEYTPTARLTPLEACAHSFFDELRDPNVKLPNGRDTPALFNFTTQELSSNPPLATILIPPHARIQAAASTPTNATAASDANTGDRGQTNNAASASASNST

Turning to `COc1cc(C2=C(c3c[nH]c4ccncc34)C(=O)NC2=O)cc(OC)c1OC`, the Activity in the assay on MKN-45 [1] stood at 15.7%; with MKN-45 [8], 25.7%; in the assay on HUVEC [12], 31.3%; with HUVEC [13], 46.3%; with MKN-45 [15], 8.8%; in the assay on MKN-45 [16], 21.5%. For the same molecule, the Activity in the assay on MKN-45 [17] stood at 31.6%. In the assay with MKN-45 [2], the viability at 5 µM is 99%. In addition, in the assay on HT-29 [3], the viability at 26 µM worked out at 56.5%. Also, the half-maximal inhibitory concentration (IC50) was 590 nM in assay [4], 40 nM in assay [11] and no less than 3000 nM in assay [19]. Also, the viability at 10 µM with MKN-45 [5] is 98.6%. In addition, in [6], the “inhibition (INH)” value was 40%. For the same molecule, the viability at 20 µM in the assay on MKN-45 [7] was found to be 89.4%. For the same molecule, in the assay on MKN-45 [9], the viability at 0.5 µM was 99.1%. In the assay with MKN-45 [10], the viability at 50 µM came to 82.5%. In addition, the viability at 7.9 µM with HT-29 [14] was 61.5%. The viability at 1 µM in the assay with MKN-45 [18] was 100%. Besides, the viability at 2.6 µM with HT-29 [20] stood at 90.8%. Also, in the assay on HT-29 [21], the viability at 52 µM was 47.4%.

What is called IC50 is the concentration that gives 50% inhibition. Low readings indicate higher potency, high ones lower potency.
